Consider one compound from ChEMBL document CHEMBL4184236, “Design, synthesis and biological evaluation of matrine derivatives as potential anticancer agents” (Bioorg Med Chem Lett, 2018).

Assay [1] has as its system SMMC-7721. In words: Induction of apoptosis in human SMMC7721 cells assessed as necrotic cells level at 10 uM incubated for 24 hrs by Annexin V-FITC/PI dual staining based flow cytometry (reference value: 2.47%). The assay is classed as functional. In a few lines:
(§1)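 CNE2 and SMMC-7721 cells were treated for 24 h at 0, 5, 10 or 30 µM, or at 0, 10, 20 or 50 µM depending on compound. Cells were stained with Annexin V-FITC/propidium iodide and quantified by flow cytometry. Apoptotic cells were counted as AV+/PI− (lower right) plus AV+/PI+ (upper right) quadrants.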

The test system of assay [2] is CNE-2. The assay is described as follows: Induction of apoptosis in human CNE2 cells assessed as late apoptotic cells level at 5 uM incubated for 24 hrs by Annexin V-FITC/PI dual staining based flow cytometry (reference value: 1.37%). The assay is classed as functional. In a few lines: as §1
Assay [3] relates to CNE-2. In words: Induction of apoptosis in human CNE2 cells assessed as early apoptotic cells level at 10 uM incubated for 24 hrs by Annexin V-FITC/PI dual staining based flow cytometry (reference value: 3.56%). The assay is classed as functional. In a few lines: as §1
Assay [4] concerns SMMC-7721. The assay is described as follows: Induction of apoptosis in human SMMC7721 cells assessed as late apoptotic cells level at 30 uM incubated for 24 hrs by Annexin V-FITC/PI dual staining based flow cytometry (reference value: 0.88%). The assay is classed as functional. In a few lines:
as §1
(In general: Flow cytometry measures light scatter and fluorescence of single cells or particles in a stream.)

Assay [5] concerns SMMC-7721. In words: Induction of apoptosis in human SMMC7721 cells incubated for 24 hrs by Annexin V-FITC/PI dual staining based flow cytometry. The assay is classed as functional, cell-based. Summed up: as §1
The subject of assay [6] is CNE-2. The assay is described as follows: Induction of apoptosis in human CNE2 cells assessed as late apoptotic cells level at 10 uM incubated for 24 hrs by Annexin V-FITC/PI dual staining based flow cytometry (reference value: 1.37%). The assay is classed as functional. Summed up: as §1
Assay [7] relates to SMMC-7721. In words: Induction of apoptosis in human SMMC7721 cells assessed as viable cells level at 5 uM incubated for 24 hrs by Annexin V-FITC/PI dual staining based flow cytometry (reference value: 95.3%). The assay is classed as functional. In a few lines: as §1
Assay [8] concerns CNE-2. In words: Induction of apoptosis in human CNE2 cells assessed as early apoptotic cells level at 30 uM incubated for 24 hrs by Annexin V-FITC/PI dual staining based flow cytometry (reference value: 3.56%). The assay is classed as functional. In a few lines: as §1
For assay [9], the system named is CNE-2. The assay is described as follows: Induction of apoptosis in human CNE2 cells assessed as early apoptotic cells level at 5 uM incubated for 24 hrs by Annexin V-FITC/PI dual staining based flow cytometry (reference value: 3.56%). The assay is classed as functional. Summed up:
as §1

Assay [10] relates to SMMC-7721. The assay is described as follows: Induction of cell cycle arrest in human SMMC7721 cells assessed as accumulation at G2/M phase at 30 uM incubated for 24 hrs by propidium iodide staining based flow cytometry (reference value: 18.4%). The assay is classed as functional.
The test system of assay [11] is SMMC-7721. The assay is described as follows: Induction of cell cycle arrest in human SMMC7721 cells assessed as accumulation at S phase at 5 uM incubated for 24 hrs by propidium iodide staining based flow cytometry (reference value: 17.2%). The assay is classed as functional.
The subject of assay [12] is CNE-2. In words: Induction of cell cycle arrest in human CNE2 cells assessed as accumulation at G2/M phase at 30 uM incubated for 24 hrs by propidium iodide staining based flow cytometry (reference value: 19.8%). The assay is classed as functional.
For assay [13], the system named is CNE-2. The assay is described as follows: Induction of apoptosis in human CNE2 cells assessed as necrotic cells level at 30 uM incubated for 24 hrs by Annexin V-FITC/PI dual staining based flow cytometry (reference value: 3.43%). The assay is classed as functional. Summed up:
as §1

For assay [14], the system named is CNE-2. In words: Induction of apoptosis in human CNE2 cells assessed as necrotic cells level at 10 uM incubated for 24 hrs by Annexin V-FITC/PI dual staining based flow cytometry (reference value: 3.43%). The assay is classed as functional. Summed up: as §1
The subject of assay [15] is CNE-2. In words: Induction of cell cycle arrest in human CNE2 cells assessed as accumulation at G0-G1 phase at 10 uM incubated for 24 hrs by propidium iodide staining based flow cytometry (reference value: 69.3%). The assay is classed as functional.
Assay [16] concerns SMMC-7721. The assay is described as follows: Induction of cell cycle arrest in human SMMC7721 cells assessed as accumulation at G2/M phase at 10 uM incubated for 24 hrs by propidium iodide staining based flow cytometry (reference value: 18.4%). The assay is classed as functional.
Assay [17] concerns SMMC-7721. The assay is described as follows: Induction of cell cycle arrest in human SMMC7721 cells assessed as accumulation at G0-G1 phase at 30 uM incubated for 24 hrs by propidium iodide staining based flow cytometry (reference value: 64.1%). The assay is classed as functional.
In assay [18] the test system is SMMC-7721. In words: Induction of cell cycle arrest in human SMMC7721 cells assessed as accumulation at subG1 phase at 30 uM incubated for 24 hrs by propidium iodide staining based flow cytometry (reference value: 0.33%). The assay is classed as functional.
The subject of assay [19] is SMMC-7721. In words: Induction of cell cycle arrest in human SMMC7721 cells assessed as accumulation at S phase at 30 uM incubated for 24 hrs by propidium iodide staining based flow cytometry (reference value: 17.2%). The assay is classed as functional.
Assay [20] concerns CNE-2. In words: Induction of cell cycle arrest in human CNE2 cells assessed as accumulation at G0-G1 phase at 30 uM incubated for 24 hrs by propidium iodide staining based flow cytometry (reference value: 69.3%). The assay is classed as functional.
In assay [21] the test system is CNE-2. The assay is described as follows: Induction of cell cycle arrest in human CNE2 cells assessed as accumulation at S phase at 10 uM incubated for 24 hrs by propidium iodide staining based flow cytometry (reference value: 10.3%). The assay is classed as functional.
Assay [22] deals with SMMC-7721. The assay is described as follows: Induction of apoptosis in human SMMC7721 cells assessed as early apoptotic cells level at 10 uM incubated for 24 hrs by Annexin V-FITC/PI dual staining based flow cytometry (reference value: 1.36%). The assay is classed as functional. Summed up: as §1
Assay [23] relates to SMMC-7721. In words: Induction of apoptosis in human SMMC7721 cells assessed as necrotic cells level at 5 uM incubated for 24 hrs by Annexin V-FITC/PI dual staining based flow cytometry (reference value: 2.47%). The assay is classed as functional. Summed up:
as §1

For the compound `COc1cc(Cn2cccc2/C=C2\CC[C@@H]3[C@H]4CCCN5CCC[C@@H](CN3C2=O)[C@@H]45)cc(OC)c1`, the Activity is 6.65% in the assay with SMMC-7721 [1]; 3.17% with CNE-2 [2]; 25.1% in the assay with CNE-2 [3]; 17% in the assay with SMMC-7721 [4]; “Dose-dependent effect” in the assay with SMMC-7721 [5]; 8.94% in the assay on CNE-2 [6]. Moreover, the Activity in the assay on SMMC-7721 [7] was determined as 78.1%; in the assay on CNE-2 [8], 34.6%; with CNE-2 [9], 8.79%; with SMMC-7721 [10], 79.1%; in the assay on SMMC-7721 [11], 7.92%; in the assay on CNE-2 [12] it was 81.1%. In addition, the Activity in the assay with CNE-2 [13] amounted to 6.5%; with CNE-2 [14], 5.22%; in the assay on CNE-2 [15], 3.93%; in the assay with SMMC-7721 [16], 78.9%; in the assay with SMMC-7721 [17], 8.58%; in the assay on SMMC-7721 [18], 3.08%. For the same compound, the Activity turned out to be 9.28% in the assay on SMMC-7721 [19]; 9.89% in the assay with CNE-2 [20]; 2.43% in the assay on CNE-2 [21]; 42% in the assay with SMMC-7721 [22]; 4.04% with SMMC-7721 [23].
